# Residues, ends and D or L forms follow the SMILES beside them.
# Columns and labels:
# [1] = Selectivity ratio of antioxidant activity assessed as HNE quenching to antioxidant activity assessed as PYR quenching
# In short: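 Ratio of % HNE quenched to % pyridoxal quenched. Both measured after 180 min incubation, with % consumption taken against blanks without compound.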
# [2] = Antioxidant activity assessed as HNE quenching at 1 mM after 180 mins by HPLC analysis; format: functional
# In short: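 HNE consumption measured with dipeptide at 1 mM in 10 mmol PBS pH 7.4, 180 min at 37 °C. Remaining HNE measured by reversed-phase HPLC with PDA detection at 224 nm. Column at 37 °C. Isocratic H2O/CH3CN/HCOOH 40/60/0.1. Result given as % aldehyde consumed relative to a blank without compound.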
# [3] = Antioxidant activity assessed as PYR quenching after 180 mins by HPLC analysis; format: functional; design: concentration or dose not given beside the values
# In short: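 Pyridoxal used as the target aldehyde under the same incubation (180 min). Consumption determined by HPLC with fluorimetric detection. Expressed as % aldehyde consumed versus a blank incubated without compound.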
# [4] = Stability in human serum assessed as compound remaining at 50 uM after 30 mins by LC-MS analysis; format: ADME, cell-free; conditions: read-out: Stability
SMILES,Selectivity ratio [1],Activity [2] [%],Activity [3] [%],"remaining at 0.5 h, 50 µM [4] [%]"
NC(=O)[C@H](Cc1cnc[nH]1)NC(=O)[C@@H](N)Cc1ccccc1,8.02,9.79,1.22,
COC(=O)[C@H](Cc1cnc[nH]1)NC(=O)[C@@H](N)CCCCN,16.7,31.3,1.87,87.5
COC(=O)[C@@H](Cc1cnc[nH]1)NC(=O)[C@@H](N)C(C)C,4.67,16.9,3.62,
COC(=O)[C@@H](Cc1cnc[nH]1)NC(=O)[C@@H](N)CCC(=O)O,18,13.1,0.73,
NC(=O)[C@H](Cc1cnc[nH]1)NC(=O)[C@@H](N)Cc1cnc[nH]1,1.35,9.81,7.86,
NC(=O)[C@H](Cc1cnc[nH]1)NC(=O)[C@@H](N)Cc1c[nH]c2ccccc12,6.01,8.62,1.86,
COC(=O)[C@@H](Cc1cnc[nH]1)NC(=O)[C@@H](N)Cc1ccc(O)cc1,21.3,27.4,1.29,40.5
COC(=O)[C@H](Cc1cnc[nH]1)NC(=O)[C@@H](N)C(C)C,5.71,4.97,0.87,
COC(=O)[C@@H](Cc1cnc[nH]1)NC(=O)[C@@H](N)CCSC,0.58,1.81,3.11,
NC(=O)[C@@H](Cc1cnc[nH]1)NC(=O)[C@@H](N)CS,2.69,100,37.2,
NC(=O)CC[C@H](N)C(=O)N[C@H](Cc1cnc[nH]1)C(N)=O,9.4,14.8,1.57,81.3
NCCC(=O)N[C@@H](Cc1c[nH]cn1)C(=O)O,8.65,48.2,5.57,
CC[C@H](C)[C@H](N)C(=O)N[C@@H](Cc1cnc[nH]1)C(N)=O,3.51,7.09,2.02,
NC(=O)[C@H](Cc1cnc[nH]1)NC(=O)[C@@H](N)CC(=O)O,5.16,5.99,1.49,
COC(=O)[C@H](Cc1cnc[nH]1)NC(=O)[C@@H](N)CCC(=O)O,16.1,12.2,0.76,
COC(=O)[C@@H](Cc1cnc[nH]1)NC(=O)[C@@H](N)CC(N)=O,8.33,9.5,1.14,
COC(=O)[C@@H](Cc1cnc[nH]1)NC(=O)[C@@H](N)CO,2.84,5.91,2.08,
COC(=O)[C@@H](Cc1cnc[nH]1)NC(=O)[C@@H](N)Cc1cnc[nH]1,1.15,8.86,7.7,
NCCCC[C@H](N)C(=O)N[C@@H](Cc1cnc[nH]1)C(N)=O,38.3,15.7,0.41,67.7
NC(=O)[C@@H](Cc1cnc[nH]1)NC(=O)[C@@H](N)Cc1c[nH]c2ccccc12,86.2,11.2,0.13,
NCCCC[C@H](N)C(=O)N[C@H](Cc1cnc[nH]1)C(N)=O,5.55,4.16,0.75,68

SMILES,Selectivity ratio [1],Activity [2] [%],Activity [3] [%],"remaining at 0.5 h, 50 µM [4] [%]"
COC(=O)[C@H](Cc1cnc[nH]1)NC(=O)[C@@H](N)CCSC,0.07,0.17,2.61,
COC(=O)[C@H](Cc1cnc[nH]1)NC(=O)[C@@H](N)CC(N)=O,9.59,9.59,1,
N=C(N)NCCC[C@H](N)C(=O)N[C@H](Cc1cnc[nH]1)C(N)=O,27.9,12,0.43,
NC(=O)[C@H](Cc1cnc[nH]1)NC(=O)[C@@H](N)CS,3.61,100,27.7,
COC(=O)[C@@H](Cc1cnc[nH]1)NC(=O)[C@@H](N)CS,2.45,100,40.8,
COC(=O)[C@@H](Cc1cnc[nH]1)NC(=O)[C@@H](N)CCCCN,29.1,10.2,0.35,90.5
NC(=O)CC[C@H](N)C(=O)N[C@@H](Cc1cnc[nH]1)C(N)=O,3.54,9.37,2.65,
COC(=O)[C@H](Cc1cnc[nH]1)NC(=O)[C@@H](N)CS,3.96,100,25.3,
COC(=O)[C@H](Cc1cnc[nH]1)NC(=O)[C@@H](N)Cc1cnc[nH]1,3.3,6,1.82,
NC(=O)[C@@H](Cc1cnc[nH]1)NC(=O)[C@@H](N)Cc1ccccc1,9.57,6.7,0.7,
N=C(N)NCCC[C@H](N)C(=O)N[C@@H](Cc1cnc[nH]1)C(N)=O,30,7.79,0.26,
NC(=O)[C@@H](Cc1cnc[nH]1)NC(=O)[C@@H](N)Cc1cnc[nH]1,1.26,9.16,7.28,
COC(=O)[C@H](Cc1c[nH]cn1)NC(=O)[C@@H](N)Cc1c[nH]c2ccccc12,2.79,11.7,4.2,
COC(=O)[C@H](Cc1cnc[nH]1)NC(=O)[C@@H](N)Cc1ccc(O)cc1,3.12,12.5,4.02,
COC(=O)[C@@H](Cc1cnc[nH]1)NC(=O)[C@@H](N)Cc1c[nH]c2ccccc12,3.24,18.8,5.81,
COC(=O)[C@H](Cc1cnc[nH]1)NC(=O)[C@@H](N)CO,51.8,5.18,0.1,
C[C@@H](O)[C@H](N)C(=O)N[C@H](Cc1cnc[nH]1)C(N)=O,1.83,12.1,6.62,
NC(=O)[C@@H](Cc1cnc[nH]1)NC(=O)[C@@H](N)CC(=O)O,4.02,5.98,1.16,
C[C@@H](O)[C@H](N)C(=O)N[C@@H](Cc1cnc[nH]1)C(N)=O,2.75,3.9,1.42,
NCC(=O)N[C@@H](Cc1cnc[nH]1)C(=O)O (H-Gly-His-OH),2.42,9.11,3.77,
CC[C@H](C)[C@H](N)C(=O)N[C@H](Cc1cnc[nH]1)C(N)=O,8.69,5.13,0.59,

# From ChEMBL document CHEMBL2407007, “Exploring the space of histidine containing dipeptides in search of novel efficient RCS sequestering agents” (Eur J Med Chem, 2013)
